Here are results for 2 compounds from ChEMBL document CHEMBL1212759, “Antifungal activity of colistin against mucorales species in vitro and in a murine model of Rhizopus oryzae pulmonary infection” (Antimicrob Agents Chemother, 2010).

Active and inactive are the calls of the source. The calls are words filed in the database; no cut-off is given here.

Type in all cases: functional, organism-based
Experiment [1] deals with Rhizopus arrhizus. The experiment can be described thus: Fungicidal activity against Rhizopus oryzae 5799 at 2 ug/ml after 6 hrs by DiBAC staining. In outline: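 Spores were grown to mycelia in RPMI 1640 plus 0.15% Junlon, shaken 18 h at 37°C. Mycelia were pelleted and exposed 6 h at 37°C with shaking to colistin (two levels), amphotericin B 2 μg/ml, or drug-free medium. They were washed in MOPS pH 7, stained with DiBAC 2 μg/ml for 1 h in the dark at ambient temperature, and imaged by fluorescence microscopy with an FITC filter.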

Experiment [2] relates to Rhizopus arrhizus. Description: Antimicrobial activity against Rhizopus oryzae infected in BALB/c mouse pulmonary mucormycosis model assessed as effect on fungus-induced mortality rate at 80 mg/kg/day, ip after 10 days. In a few lines: (§1)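 Female BALB/c mice (18–22 g) were immunosuppressed with cyclophosphamide 75 mg/kg i.p. and cortisone acetate 300 mg/kg s.c., then infected intranasally with ~3,500 R. oryzae spores. Colistimethate 40 mg/kg i.p. was given every 12 h for 5 days, starting 3 h post-infection; controls got saline. Groups of 10, run three times. Mortality was followed twice daily for 10 days; lung fungal burden by qPCR of rRNA gene, duplicate.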

For experiment [3], the system named is Rhizopus arrhizus. The experiment can be described thus: Antimicrobial activity against Rhizopus oryzae infected in BALB/c mouse pulmonary mucormycosis model assessed as increase in survival rate at 5 mg/kg/day, itn after 10 days. In a few lines: (§2)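 Female BALB/c mice were immunosuppressed with cyclophosphamide and cortisone acetate and infected intranasally with ~3,500 R. oryzae spores. As prophylaxis, intranasal colistimethate 2.5 mg/kg was given every 12 h for 5 days, starting 1 day before infection; on infection day it was given 3 h after spores. Groups of 10, run three times. Survival was followed over 10 days; lung burden by rRNA-gene qPCR.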

In experiment [4] the test system is Rhizopus arrhizus. The experiment can be described thus: Antifungal activity against Rhizopus oryzae infected in BALB/c mouse pulmonary mucormycosis model assessed as decrease in fungal burden at 80 mg/kg/day, ip by RT-qPCR analysis. In outline:
as §1
(Quantitative PCR measures a nucleic acid by following its amplification.)

For experiment [5], the system named is Rhizopus arrhizus. The experiment can be described thus: Antifungal activity against Rhizopus oryzae infected in BALB/c mouse pulmonary mucormycosis model assessed as decrease in fungal burden at 5 mg/kg/day, itn by RT-qPCR analysis. In a few lines: as §2

For `C[C@@H]1[C@H](O)[C@@H](C)/C=C/C=C/C=C/C=C/C=C/C=C/C=C/[C@H](O[C@@H]2O[C@H](C)[C@@H](O)[C@H](N)[C@@H]2O)C[C@@H]2O[C@](O)(C[C@@H](O)C[C@@H](O)[C@H](O)CC[C@@H](O)C[C@@H](O)CC(=O)O[C@H]1C)C[C@H](O)[C@H]2C(=O)O`, the outcome with Rhizopus arrhizus [1] was Active.

As to COLISTIMETHATE, the outcome in the experiment on Rhizopus arrhizus [2] was inactive. Further, in the experiment with Rhizopus arrhizus [3], the survival came to 61%. In the experiment on Rhizopus arrhizus [4], the inhibition entry is “inactive”. The inhibition result in the experiment with Rhizopus arrhizus [5] is “Active”.
